According to ChEMBL document CHEMBL5120856, “New salicylic acid derivatives, double inhibitors of glycolate oxidase and lactate dehydrogenase, as effective agents decreasing oxalate production” (Eur J Med Chem, 2022):
Activity calls are given as the source filed them. No cut-off for these calls is given here.

How the values were obtained:
[1] = system: Hepatocyte; assay: Inhibition of GO/LDHA in hyperoxaluric-primary hepatocyte isolated from Grhpr-knockdown PH2 C57BL/6 mouse assessed as reduction in relative oxalate output at 10 uM measured at 48 hrs in the presence of glycolate relative to control; format: cell-based; design: scale not given: the % may be the effect or the level left
Summary of the method: (§1)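 Grhpr-/- mouse primary hepatocytes cultured with 10 mM glycolate, inhibitor at 10 μM; extracellular oxalate determined colorimetrically at 24 and 48 h post-treatment, expressed relative to untreated medium (RO); negative RO means below detection limit; three/four replicates, mean ± SD.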

[2] = target: T1, 2-Hydroxyacid oxidase 1 (Mus musculus, UniProt Q9WU19); assay: Non-competitive mixed inhibition of N-terminal His-tagged mouse recombinant glycolate oxidase expressed in Escherichia coli BL21 (DE3) cells assessed as inhibition constant using varying concentration of glycolate as substrate measured every 60 sec for 15 mins by Amplex red and horseradish peroxidase based fluorescence assay
T1 sequence (Q9WU19 whole entry): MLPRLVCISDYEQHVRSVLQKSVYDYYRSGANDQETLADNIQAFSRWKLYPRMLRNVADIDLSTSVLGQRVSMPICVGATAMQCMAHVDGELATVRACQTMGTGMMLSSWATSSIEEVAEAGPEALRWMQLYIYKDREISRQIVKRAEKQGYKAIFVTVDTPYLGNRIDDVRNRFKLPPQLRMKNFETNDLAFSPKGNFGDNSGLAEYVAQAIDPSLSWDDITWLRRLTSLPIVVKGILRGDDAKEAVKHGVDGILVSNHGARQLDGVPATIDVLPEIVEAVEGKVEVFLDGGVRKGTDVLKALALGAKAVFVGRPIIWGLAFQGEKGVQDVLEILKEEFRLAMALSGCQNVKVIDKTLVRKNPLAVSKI

[3] = Inhibition of GO/LDHA in hyperoxaluric-primary hepatocyte isolated from Hoga1-knockdown PH3 C57BL/6 mouse measured at 24 hrs in the presence of hydroxyproline; format: cell-based
Summary of the method: (§2)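 Hoga1-/- hepatocytes with 10 mM hydroxyproline; eight inhibitor concentrations per replicate; colorimetric extracellular oxalate at 24 or 48 h; EC50 as mean of three/four replicates ± SD.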

[4] = system: Hepatocyte; assay: Cytotoxicity against hyperoxaluric-primary hepatocyte isolated from Grhpr-knockdown PH2 C57BL/6 mouse assessed as cell death at 10 uM by MTS assay; format: toxicity, cell-based; conditions: hepatocytes, Grhpr-knockdown PH2 (primary hyperoxaluria type 2)
Summary of the method: (§3)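 Primary hepatocytes from Agxt1-/- (PH1, 5 mM glycolate), Grhpr-/- (PH2, 10 mM glycolate) or Hoga1-/- (PH3, 10 mM hydroxyproline) mice, incubated with inhibitor at 10 μM; viability followed through the oxalate assay by MTS tetrazolium method.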

[5] = Toxicity in Agxt1 knockdown PH1 C57BL/6 mouse assessed as tolerance at 20 mg/kg, po administered for 5 days; format: organism-based; conditions: in vivo, pH 1, 20 mg/kg, 120 h, time 5 day
Summary of the method: (§4)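 Ten male Agxt1-/- mice dosed orally at 20 mg/kg daily for 5 days; 24-h urine oxalate (creatinine-normalized) and glycolate compared with pre-treatment baseline; clinical signs of toxicity monitored; mean ± SE.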

[6] = system: Hepatocyte; assay: Inhibition of GO/LDHA in hyperoxaluric-primary hepatocyte isolated from Agxt1 knockdown PH1 C57BL/6 mouse assessed as reduction in extracellular oxalate concentration at 10 uM measured at 48 hrs in the presence of glycolate relative to control; format: cell-based; design: scale not given: the % may be the effect or the level left
Summary of the method: (§5)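 Agxt1-/- mouse primary hepatocytes cultured with 5 mM glycolate, inhibitor at 10 μM; extracellular oxalate measured by colorimetric kit 24 and 48 h after inhibitor addition; relative oxalate = oxalate with inhibitor over oxalate without inhibitor; negative values mean below detection limit; mean of three/four replicates ± SD.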

[7] = system: Hepatocyte; assay: Inhibition of GO/LDHA in hyperoxaluric-primary hepatocyte isolated from Hoga1-knockdown PH3 C57BL/6 mouse assessed as reduction in relative oxalate output at 10 uM measured at 48 hrs in the presence of hydroxyproline relative to control; format: cell-based; design: scale not given: the % may be the effect or the level left
Summary of the method: (§6)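 Hoga1-/- mouse primary hepatocytes challenged with 10 mM hydroxyproline, inhibitor 10 μM; extracellular oxalate measured by colorimetric kit 24 and 48 h after dosing, given as ratio to oxalate without inhibitor; negative values are below detection limit; mean of three/four replicates ± SD.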

[8] = target: T2, L-lactate dehydrogenase B chain (Homo sapiens, UniProt P07195); assay: Non-competitive inhibition of human recombinant LDHB assessed as inhibition constant using varying concentration of pyruvate as substrate preincubated for 10 mins followed by substrate addition and measured every 60 sec for 10 mins in the presence of NADH by fluorescence assay
[9] = Inhibition of GO/LDHA in hyperoxaluric-primary hepatocyte isolated from Agxt1 knockdown PH1 C57BL/6 mouse measured at 48 hrs in the presence of 5 mM glycolate; format: cell-based
Summary of the method: (§7)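 Agxt1-/- hepatocytes with 5 mM glycolate; eight inhibitor concentrations per replicate; extracellular oxalate measured colorimetrically at 24 or 48 h; EC50 as mean of three/four replicates ± SD.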

[10] = system: Hepatocyte; assay: Inhibition of GO/LDHA in hyperoxaluric-primary hepatocyte isolated from Grhpr-knockdown PH2 C57BL/6 mouse assessed as reduction in relative oxalate output at 10 uM measured at 24 hrs in the presence of glycolate relative to control; format: cell-based; design: scale not given: the % may be the effect or the level left; summary of the method: as §1
[11] = system: Hepatocyte; assay: Cytotoxicity against hyperoxaluric-primary hepatocyte isolated from Agxt1-knockdown PH1 C57BL/6 mouse assessed as cell death at 10 uM by MTS assay; format: toxicity, cell-based; conditions: hepatocytes, Agxt1-knockdown PH1, 10 µM; summary of the method: as §3
[12] = In vivo inhibition of GO/LDHA in Agxt1 knockdown PH1 C57BL/6 mouse assessed as decrease in urine oxalate level at 20 mg/kg, po administered for 5 days relative to control; format: functional; design: scale not given: the % may be the effect or the level left; conditions: time 5 day
Summary of the method: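 Agxt1-/- (PH1) mice, ten males, dosed orally at 20 mg/kg body weight once daily for 5 days. 24-h urine was collected, and oxalate was normalised to creatinine. Urine glycolate was also measured. Values are expressed as % of each animal's own basal pre-treatment excretion, which serves as the control, and are reported as mean ± SE.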

[13] = target: T3, 2-Hydroxyacid oxidase 1 (Mus musculus) (UniProt Q9WU19); assay: Non-competitive mixed inhibition of N-terminal His-tagged mouse recombinant glycolate oxidase expressed in Escherichia coli BL21 (DE3) cells assessed as decrease in Vmax with increase in apparent Km using glycolate as substrate upto 60 microM
T3 sequence (whole entry): T1 sequence (Q9WU19 whole entry)

[14] = Inhibition of GO/LDHA in hyperoxaluric-primary hepatocyte isolated from Hoga1-knockdown PH3 C57BL/6 mouse measured at 48 hrs in the presence of hydroxyproline; format: cell-based; summary of the method: as §2
[15] = system: Hepatocyte; assay: Inhibition of GO/LDHA in hyperoxaluric-primary hepatocyte isolated from Hoga1-knockdown PH3 C57BL/6 mouse assessed as reduction in relative oxalate output at 10 uM measured at 24 hrs in the presence of hydroxyproline relative to control; format: cell-based; design: scale not given: the % may be the effect or the level left; summary of the method: as §6
[16] = Inhibition of GO/LDHA in hyperoxaluric-primary hepatocyte isolated from Grhpr-knockdown PH2 C57BL/6 mouse measured at 24 hrs in the presence of 10 mM glycolate; format: cell-based
Summary of the method: (§8)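 Grhpr-/- hepatocytes with 10 mM glycolate; eight inhibitor concentrations per replicate; colorimetric extracellular oxalate at 24 or 48 h; EC50 as mean of three/four replicates ± SD.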

[17] = system: Hepatocyte; assay: Cytotoxicity against hyperoxaluric-primary hepatocyte isolated from Hoga1-knockdown PH3 C57BL/6 mouse assessed as cell death at 10 uM by MTS assay; format: toxicity, cell-based; conditions: hepatocytes, Hoga1-knockdown PH3, 10 µM; summary of the method: as §3
[18] = Inhibition of GO/LDHA in hyperoxaluric-primary hepatocyte isolated from Grhpr-knockdown PH2 C57BL/6 mouse measured at 48 hrs in the presence of 10 mM glycolate; format: cell-based; summary of the method: as §8
[19] = target: T2, L-lactate dehydrogenase B chain; assay: Inhibition of human recombinant LDHB using pyruvate as substrate preincubated for 10 mins followed by substrate addition and measured every 60 sec for 10 mins in the presence of NADH by fluorescence assay
[20] = system: Hepatocyte; assay: Inhibition of GO/LDHA in hyperoxaluric-primary hepatocyte isolated from Agxt1 knockdown PH1 C57BL/6 mouse assessed as reduction in relative oxalate output at 10 uM measured at 24 hrs in the presence of glycolate relative to control; format: cell-based; design: scale not given: the % may be the effect or the level left; summary of the method: as §5
[21] = Inhibition of GO/LDHA in hyperoxaluric-primary hepatocyte isolated from Agxt1 knockdown PH1 C57BL/6 mouse measured at 24 hrs in the presence of 5 mM glycolate; format: cell-based; summary of the method: as §7
[22] = Toxicity in Agxt1 knockdown PH1 C57BL/6 mouse assessed as clinical signs of toxicity at 20 mg/kg, po administered for 5 days; format: organism-based; conditions: in vivo, pH 1, 20 mg/kg, 120 h, time 5 day; summary of the method: as §4
[23] = system: Mus musculus; assay: In vivo inhibition of GO/LDHA in Agxt1 knockdown PH1 C57BL/6 mouse assessed as increase in urine glycolate level at 20 mg/kg, po administered for 5 days relative to control; format: functional, organism-based; conditions: time 5.0 day; summary of the method: as §4
[24] = target: T2, L-lactate dehydrogenase B chain; assay: Mixed inhibition of human recombinant LDHB assessed as inhibition constant using varying concentration of pyruvate as substrate preincubated for 10 mins followed by substrate addition and measured every 60 sec for 10 mins in the presence of NADH by fluorescence assay
[25] = target: T1, 2-Hydroxyacid oxidase 1; assay: Inhibition of N-terminal His-tagged mouse recombinant glycolate oxidase expressed in Escherichia coli BL21 (DE3) cells using glycolate as substrate preincubated for 10 mins followed by substrate addition and measured after 10 mins by Amplex red and horseradish peroxidase based fluorescence assay
[26] = system: HEK293; assay: Cytotoxicity against HEK293 cells assessed as reduction in cell viability upto 50 uM measured after 48 hrs by MTT assay; format: toxicity, cell-based; conditions: human, hek293, 48 h

T2 sequence (P07195 whole entry): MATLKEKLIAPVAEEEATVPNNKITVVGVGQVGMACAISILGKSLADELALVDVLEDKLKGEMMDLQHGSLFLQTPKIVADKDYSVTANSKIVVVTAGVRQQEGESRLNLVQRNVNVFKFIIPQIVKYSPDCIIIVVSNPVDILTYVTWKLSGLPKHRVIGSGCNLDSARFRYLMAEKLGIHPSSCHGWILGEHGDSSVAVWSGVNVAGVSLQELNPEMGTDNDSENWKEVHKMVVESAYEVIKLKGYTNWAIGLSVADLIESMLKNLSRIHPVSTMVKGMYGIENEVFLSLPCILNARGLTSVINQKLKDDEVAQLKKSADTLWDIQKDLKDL

`C#CCNCc1ccc(-c2ccc(O)c(C(=O)O)c2)o1.N` showed an Activity [1] of 70%, a Ki [2] of 10.5 µM and an EC50 [3] of 1700 nM. For the same compound, the Activity [4] was “Non-Toxic”, the Activity [5] was “Non-Toxic” and the Activity [6] was 70%. It also gave an Activity [7] of 70%, a Ki [8] of 5.1 µM and an EC50 [9] of 3.8 µM. The Activity [10] was 90%, the Activity [11] was “Non-Toxic” and the Activity [12] was 50%. For the same compound, the inhibition [13] was “Active”, the EC50 [14] was 1900 nM and the Activity [15] was 90%. The EC50 [16] was 1200 nM, the Activity [17] was “Non-Toxic” and the EC50 [18] was 2700 nM. It also gave an IC50 [19] of 11.8 µM, an Activity [20] of 90% and an EC50 [21] of 4 µM. The Activity [22] was “Non-Toxic”, the Activity [23] was “Active” and the Ki [24] was 2000 nM. The IC50 [25] was 8.1 µM and the Activity [26] was “Non-Toxic”.
